Values after ≈ are worked out from the molar mass of the structure shown.
Legend:
Pseudomonas aeruginosa [1] = test: Antibacterial activity against Pseudomonas aeruginosa isolate 1005 by microdilution method; assay type: functional
Method in brief: (§1)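 CLSI broth microdilution in cation-adjusted Mueller-Hinton broth (20–25 mg/liter Ca, 10–12.5 mg/liter Mg). Standard inoculum 10⁵ CFU/ml, incubated in ambient air. Clinical hospital isolates.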

[2] = fT>MIC in neutropenic mouse infected with Pseudomonas aeruginosa isolate 1052 at 500 mg administered as 1 hr infusion; assay type: functional
Method in brief: (§2)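 Free-drug time above MIC simulated from one-compartment mouse serum PK (25.2% protein binding). The mice were cyclophosphamide-neutropenic and uranyl nitrate-renally impaired. Regimen was subcutaneous 10, 15, 2.5, 1.25, 0.5, 0.25 mg/kg at 0, 0.5, 2.5, 4, 5.5, 7 h, repeated every 8 h over 24 h.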

[3] = fT>MIC in human infected with Pseudomonas aeruginosa isolate 1005 at 500 mg administered as 1 hr infusion; assay type: functional
[4] = fT>MIC in neutropenic mouse infected with Pseudomonas aeruginosa isolate 886 at 500 mg administered as 1 hr infusion; assay type: functional; method in brief: as §2
[5] = fT>MIC in human infected with Pseudomonas aeruginosa isolate 1052 at 500 mg administered as 4 hr infusion; assay type: functional
[6] = fT>MIC in human infected with Pseudomonas aeruginosa isolate 1062 at 500 mg administered as 4 hr infusion; assay type: functional
Pseudomonas aeruginosa [7] = test: Antibacterial activity against Pseudomonas aeruginosa isolate 979 by microdilution method; assay type: functional
[8] = fT>MIC in human infected with Pseudomonas aeruginosa isolate 979 at 500 mg administered as 4 hr infusion; assay type: functional
[9] = fT>MIC in human infected with Pseudomonas aeruginosa isolate 988 at 500 mg administered as 4 hr infusion; assay type: functional
[10] = fT>MIC in human infected with Pseudomonas aeruginosa isolate 927 at 500 mg administered as 4 hr infusion; assay type: functional
[11] = Clearance in Pseudomonas aeruginosa ATCC 27853 infected neutropenic ICR mouse at 150 mg/kg, sc administered as single dose 2 hrs postinfection; assay type: ADME, organism-based; set-up: dose 150 mg/kg, route subcutaneous; details: in vivo
Method in brief: (§3)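 Neutropenic mice (cyclophosphamide ip 150 and 100 mg/kg, 4 and 1 days before inoculation) with uranyl nitrate 5 mg/kg ip 3 days before, for renal impairment. Thigh infection with ATCC 27853 at 10⁶ CFU/ml, 0.1 ml per thigh. Single sc doses 2 h later. Intracardiac blood from 6–12 mice per time point, eight time points over 4 h. Serum assayed by HPLC (linear 0.5–40 μg/ml). One-compartment first-order fit.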

[12] = Cmax in healthy human at 500 mg administered as 1 hr infusion; assay type: ADME, organism-based; set-up: dose 500 mg; details: in vivo, iv
[13] = fT>MIC in human infected with Pseudomonas aeruginosa isolate 1060 at 500 mg administered as 4 hr infusion; assay type: functional
[14] = AUC in healthy human at 500 mg administered as 4 hr infusion; assay type: ADME, organism-based; details: plasma, iv
[15] = fT>MIC in human infected with Pseudomonas aeruginosa isolate 1052 at 500 mg administered as 1 hr infusion; assay type: functional
[16] = fT>MIC in neutropenic mouse infected with Pseudomonas aeruginosa isolate 1082 at 500 mg administered as 4 hr infusion; assay type: functional
Method in brief: (§4)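 Mouse fT>MIC was modelled with first-order one-compartment serum PK and 25.2% binding. Mice were neutropenic (cyclophosphamide) with uranyl nitrate renal impairment. Subcutaneous doses were 5.5, 2.25, 4.5, 4.5, 4.5, 4.5, 0.75, 0.375 mg/kg at 0, 0.5, 1.5, 2.5, 3.5, 4.5, 6, 7.5 h per 8-h interval over 24 h.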

[17] = fT>MIC in human infected with Pseudomonas aeruginosa isolate 1006 at 500 mg administered as 4 hr infusion; assay type: functional
Pseudomonas aeruginosa [18] = test: Antibacterial activity against Pseudomonas aeruginosa isolate 1050 by microdilution method; assay type: functional; method in brief: as §1
[19] = fT>MIC in human infected with Pseudomonas aeruginosa isolate 968 at 500 mg administered as 4 hr infusion; assay type: functional
[20] = fT>MIC in neutropenic mouse infected with Pseudomonas aeruginosa isolate 1036 at 500 mg administered as 4 hr infusion; assay type: functional; method in brief: as §4
[21] = fT>MIC in neutropenic mouse infected with Pseudomonas aeruginosa isolate 1055 at 500 mg administered as 1 hr infusion; assay type: functional; method in brief: as §2
[22] = fT>MIC in human infected with Pseudomonas aeruginosa isolate 1005 at 500 mg administered as 4 hr infusion; assay type: functional
[23] = fT>MIC in human infected with Pseudomonas aeruginosa isolate 979 at 500 mg administered as 1 hr infusion; assay type: functional
Pseudomonas aeruginosa [24] = test: Antibacterial activity against Pseudomonas aeruginosa isolate 927 by microdilution method; assay type: functional
Pseudomonas aeruginosa [25] = test: Antibacterial activity against Pseudomonas aeruginosa isolate 1052 by microdilution method; assay type: functional; method in brief: as §1
[26] = fT>MIC in human infected with Pseudomonas aeruginosa isolate 869 at 500 mg administered as 1 hr infusion; assay type: functional
Pseudomonas aeruginosa [27] = test: Antibacterial activity against Pseudomonas aeruginosa isolate 993 by microdilution method; assay type: functional
[28] = fT>MIC in human infected with Pseudomonas aeruginosa isolate 993 at 500 mg administered as 1 hr infusion; assay type: functional
[29] = fT>MIC in human infected with Pseudomonas aeruginosa isolate 1055 at 500 mg administered as 1 hr infusion; assay type: functional
[30] = fT>MIC in neutropenic mouse infected with Pseudomonas aeruginosa isolate 944 at 500 mg administered as 4 hr infusion; assay type: functional; method in brief: as §4
Pseudomonas aeruginosa [31] = test: Antibacterial activity against Pseudomonas aeruginosa isolate 936 by microdilution method; assay type: functional
[32] = fT>MIC in human infected with Pseudomonas aeruginosa isolate 906 at 500 mg administered as 4 hr infusion; assay type: functional
[33] = fT>MIC in neutropenic mouse thigh infection model at 4 to 8 ug/ml after 24 hrs; assay type: functional; method in brief: as §2
[34] = fT>MIC in human infected with Pseudomonas aeruginosa isolate 968 at 500 mg administered as 1 hr infusion; assay type: functional
[35] = fT>MIC in neutropenic mouse infected with Pseudomonas aeruginosa isolate 1050 at 500 mg administered as 1 hr infusion; assay type: functional; method in brief: as §2
Pseudomonas aeruginosa [36] = test: Antibacterial activity against Pseudomonas aeruginosa isolate 1029 by microdilution method; assay type: functional
[37] = Clearance in Pseudomonas aeruginosa ATCC 27853 infected neutropenic ICR mouse at 50 mg/kg, sc administered as single dose 2 hrs postinfection; assay type: ADME, organism-based; set-up: dose 50 mg/kg, route subcutaneous; details: in vivo; method in brief: as §3
[38] = fT>MIC in neutropenic mouse infected with Pseudomonas aeruginosa isolate 935 at 500 mg administered as 1 hr infusion; assay type: functional; method in brief: as §2
[39] = fT>MIC in neutropenic mouse infected with Pseudomonas aeruginosa isolate 1058 at 500 mg administered as 1 hr infusion; assay type: functional; method in brief: as §2
[40] = fT>MIC in neutropenic mouse infected with Pseudomonas aeruginosa isolate 906 at 500 mg administered as 4 hr infusion; assay type: functional; method in brief: as §4
[41] = Cmax in Pseudomonas aeruginosa ATCC 27853 infected neutropenic ICR mouse at 50 mg/kg, sc administered as single dose 2 hrs postinfection by HPLC; assay type: ADME, organism-based; set-up: dose 50 mg/kg, route subcutaneous; details: in vivo; method in brief: as §3

C[C@@H](O)[C@H]1C(=O)N2C(C(=O)O)=C(S[C@@H]3CN[C@H](CNS(N)(=O)=O)C3)[C@H](C)[C@H]12 [DORIPENEM]
MIC (Pseudomonas aeruginosa [1]): 1 µg/mL (≈ 2.38 µM) | fT>MIC [2]: 55% | fT>MIC [3]: 55% | fT>MIC [4]: 90% | fT>MIC [5]: 80% | fT>MIC [6]: 95% | MIC (Pseudomonas aeruginosa [7]): 2 µg/mL (≈ 4.76 µM) | fT>MIC [8]: 65% | fT>MIC [9]: 0% | fT>MIC [10]: 0% | CL/F [11]: 14.2 mL/min/kg | Cmax [12]: 21800 ng/mL | fT>MIC [13]: 55% | AUC at 4 h [14]: 32400 ng·h/mL | fT>MIC [15]: 55% | fT>MIC [16]: 82.5% | fT>MIC [17]: 0% | MIC (Pseudomonas aeruginosa [18]): 4 µg/mL (≈ 9.51 µM) | fT>MIC [19]: 0% | fT>MIC [20]: 70% | fT>MIC [21]: 75% | fT>MIC [22]: 80% | fT>MIC [23]: 40% | MIC (Pseudomonas aeruginosa [24]): 16 µg/mL (≈ 38 µM) | MIC (Pseudomonas aeruginosa [25]): 1 µg/mL (≈ 2.38 µM) | fT>MIC [26]: 90% | MIC (Pseudomonas aeruginosa [27]): 0.125 µg/mL (≈ 0.297 µM) | fT>MIC [28]: 100% | fT>MIC [29]: 72.5% | fT>MIC [30]: 52.5% | MIC (Pseudomonas aeruginosa [31]): 8 µg/mL (≈ 19 µM) | fT>MIC [32]: 65% | fT>MIC [33]: 20% | fT>MIC [34]: 7.5% | fT>MIC [35]: 30% | MIC (Pseudomonas aeruginosa [36]): 0.125 µg/mL (≈ 0.297 µM) | CL/F [37]: 13.1 mL/min/kg | fT>MIC [38]: 55% | fT>MIC [39]: 42.5% | fT>MIC [40]: 70% | Cmax [41]: 59700 ng/mL
